Here are results for 29 compounds from ChEMBL document CHEMBL4823302, “Evaluation of γ-carboline-phenothiazine conjugates as simultaneous NMDA receptor blockers and cholinesterase inhibitors” (Bioorg Med Chem, 2021).

A word on the inhibition: it is how much of the control response was suppressed. Broadly, the IC50 is the point on the concentration scale where inhibition reaches its midpoint.

Data set [1] concerns the target T1, Glutamate NMDA receptor; GRIN1/GRIN2A (Homo sapiens, UniProt Q05586+Q12879). The data set can be described thus: Inhibition of human GluN1-1a/NR2A receptor expressed in transgenic mouse fibroblast cells assessed as inhibition of L-glutamate-induced excitotoxicity at 50 uM by measuring LDH activity by cell based assay. The procedure, abridged: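 Mouse fibroblasts stably expressing human GluN1-1a/2A or GluN1-1a/2B receptors were exposed to 10 μM L-glutamate plus glycine with test agent. Excitotoxicity was read as LDH activity in the medium. Agonists alone defined 100%; agonists plus 100 μM ketamine defined 0%. Percent inhibition at the single test concentration came from at least three independent experiments.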

The target in data set [2] is T2, Acetylcholinesterase (Homo sapiens, UniProt P22303). The data set can be described thus: Inhibition of recombinant human AChE expressed in HEK293 cells by Ellman's method. Format: cell-based. A general note: DTNB colorimetry detects thiols as they appear.
For data set [3], the system named is Glutamate NMDA receptor GRIN1/GRIN2B (Homo sapiens). The data set can be described thus: Inhibition of human GluN1-1a/NR2B receptor expressed in transgenic mouse fibroblast cells assessed as inhibition of L-glutamate-induced excitotoxicity at 20 uM by measuring LDH activity by cell based assay.
Data set [4] addresses Cholinesterase (Equus caballus, UniProt P81908). The data set can be described thus: Inhibition of recombinant equine BChE by Ellman's method.
Data set [5] in a line: Solubility of the compound at >= 50 uM. Format: physicochemical.
The target in data set [6] is Glutamate NMDA receptor; GRIN1/GRIN2B (Homo sapiens, UniProt Q05586+Q13224). The data set can be described thus: Inhibition of human GluN1-1a/NR2B receptor expressed in transgenic mouse fibroblast cells assessed as inhibition of L-glutamate-induced excitotoxicity by measuring LDH activity by cell based assay. The procedure, abridged: (§1)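 Stably transfected mouse fibroblasts expressing human GluN1-1a/2A or GluN1-1a/2B receptors; excitotoxicity induced with 10 μM L-glutamate plus 10 μM glycine and quantified as LDH activity in medium. Agonists without antagonist defined 100%; agonists plus 100 μM ketamine defined 0%. IC50 ± SD from at least three independent experiments.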

For data set [7], the target named is T1, Glutamate NMDA receptor; GRIN1/GRIN2A. The data set can be described thus: Inhibition of human GluN1-1a/NR2A receptor expressed in transgenic mouse fibroblast cells assessed as inhibition of L-glutamate-induced excitotoxicity by measuring LDH activity by cell based assay. The procedure, abridged: as §1
The target of data set [8] is T2, Acetylcholinesterase. As to the kind of experiment: Inhibition of recombinant human AChE expressed in HEK293 cells at 50 uM by Ellman's method relative to control. Type of data set: cell-based.
Data set [9] can be described thus: Selectivity ratio of IC50 for recombinant human AChE to IC50 for equine BuChE.
Data set [10] can be described thus: Solubility of the compound in buffer at > 20 uM. Format: physicochemical.
Data set [11] addresses Cholinesterase (Equus caballus) (UniProt P81908). As to the kind of experiment: Inhibition of recombinant equine BChE at 20 uM by Ellman's method relative to control. The procedure, abridged:
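Ellman assay with equine BChE as enzyme, compound at single concentration as listed; percent inhibition relative to control, measured in triplicate.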

The target of data set [12] is T2, Acetylcholinesterase. The data set can be described thus: Inhibition of recombinant human AChE expressed in HEK293 cells at 20 uM by Ellman's method relative to control. Format: cell-based.

A value given as a limit tells only on which side of the number the result lay.

Sequence of Glutamate NMDA receptor; GRIN1/GRIN2B (Q13224 whole entry, looked up, other chains not shown): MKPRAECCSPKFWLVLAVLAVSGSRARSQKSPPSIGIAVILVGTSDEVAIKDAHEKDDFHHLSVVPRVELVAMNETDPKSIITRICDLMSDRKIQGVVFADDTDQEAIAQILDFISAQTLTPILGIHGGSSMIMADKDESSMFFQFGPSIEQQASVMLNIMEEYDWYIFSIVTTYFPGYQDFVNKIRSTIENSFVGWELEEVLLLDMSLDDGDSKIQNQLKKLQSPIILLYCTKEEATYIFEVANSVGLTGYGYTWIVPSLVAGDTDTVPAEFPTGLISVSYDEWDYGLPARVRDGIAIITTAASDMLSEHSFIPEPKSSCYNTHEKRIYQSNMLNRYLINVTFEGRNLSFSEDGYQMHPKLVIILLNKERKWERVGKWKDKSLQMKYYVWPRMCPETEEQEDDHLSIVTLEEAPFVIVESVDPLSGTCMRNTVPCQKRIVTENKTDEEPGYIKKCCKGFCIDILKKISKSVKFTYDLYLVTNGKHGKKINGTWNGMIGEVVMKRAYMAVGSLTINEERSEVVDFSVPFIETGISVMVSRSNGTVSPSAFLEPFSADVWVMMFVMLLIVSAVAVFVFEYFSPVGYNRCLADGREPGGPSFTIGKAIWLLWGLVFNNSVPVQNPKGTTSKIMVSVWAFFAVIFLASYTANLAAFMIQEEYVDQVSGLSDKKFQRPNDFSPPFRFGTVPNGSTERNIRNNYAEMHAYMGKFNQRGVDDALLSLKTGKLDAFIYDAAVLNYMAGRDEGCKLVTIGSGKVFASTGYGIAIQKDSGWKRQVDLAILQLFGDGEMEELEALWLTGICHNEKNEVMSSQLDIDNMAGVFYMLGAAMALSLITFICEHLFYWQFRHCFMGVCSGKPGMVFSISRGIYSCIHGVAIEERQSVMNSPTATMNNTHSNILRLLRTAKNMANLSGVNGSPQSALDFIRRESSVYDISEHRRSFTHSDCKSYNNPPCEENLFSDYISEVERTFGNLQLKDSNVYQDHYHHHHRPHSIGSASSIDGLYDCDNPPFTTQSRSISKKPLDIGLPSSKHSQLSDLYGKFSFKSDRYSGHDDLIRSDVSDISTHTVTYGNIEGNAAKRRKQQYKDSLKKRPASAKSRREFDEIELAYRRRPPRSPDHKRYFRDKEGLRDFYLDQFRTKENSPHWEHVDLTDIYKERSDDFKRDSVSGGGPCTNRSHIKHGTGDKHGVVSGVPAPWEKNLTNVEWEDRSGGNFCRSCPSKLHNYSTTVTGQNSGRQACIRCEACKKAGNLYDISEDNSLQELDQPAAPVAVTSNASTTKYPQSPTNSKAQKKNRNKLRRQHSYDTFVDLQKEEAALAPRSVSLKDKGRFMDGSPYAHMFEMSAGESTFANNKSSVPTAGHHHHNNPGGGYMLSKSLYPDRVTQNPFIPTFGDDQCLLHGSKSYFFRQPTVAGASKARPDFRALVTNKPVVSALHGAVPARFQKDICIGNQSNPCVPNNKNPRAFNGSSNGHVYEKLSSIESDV
T2 sequence (P22303 whole entry): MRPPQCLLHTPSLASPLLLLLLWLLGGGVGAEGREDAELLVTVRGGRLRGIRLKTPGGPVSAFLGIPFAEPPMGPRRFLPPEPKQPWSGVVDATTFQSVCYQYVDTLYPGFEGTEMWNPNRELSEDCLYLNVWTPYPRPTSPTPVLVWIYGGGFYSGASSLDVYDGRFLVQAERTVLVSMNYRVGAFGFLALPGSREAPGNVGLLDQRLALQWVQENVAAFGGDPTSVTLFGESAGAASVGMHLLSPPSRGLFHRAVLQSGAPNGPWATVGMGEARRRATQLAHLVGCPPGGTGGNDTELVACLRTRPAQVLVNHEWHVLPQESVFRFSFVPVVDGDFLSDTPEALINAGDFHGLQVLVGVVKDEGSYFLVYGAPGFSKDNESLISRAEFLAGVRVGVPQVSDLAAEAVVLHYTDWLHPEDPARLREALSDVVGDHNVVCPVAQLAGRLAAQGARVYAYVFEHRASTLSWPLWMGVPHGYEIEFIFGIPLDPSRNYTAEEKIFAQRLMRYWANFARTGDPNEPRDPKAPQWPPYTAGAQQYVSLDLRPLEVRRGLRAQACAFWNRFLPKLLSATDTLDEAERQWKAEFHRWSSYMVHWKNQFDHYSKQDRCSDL
Sequence of Cholinesterase (P81908 whole entry): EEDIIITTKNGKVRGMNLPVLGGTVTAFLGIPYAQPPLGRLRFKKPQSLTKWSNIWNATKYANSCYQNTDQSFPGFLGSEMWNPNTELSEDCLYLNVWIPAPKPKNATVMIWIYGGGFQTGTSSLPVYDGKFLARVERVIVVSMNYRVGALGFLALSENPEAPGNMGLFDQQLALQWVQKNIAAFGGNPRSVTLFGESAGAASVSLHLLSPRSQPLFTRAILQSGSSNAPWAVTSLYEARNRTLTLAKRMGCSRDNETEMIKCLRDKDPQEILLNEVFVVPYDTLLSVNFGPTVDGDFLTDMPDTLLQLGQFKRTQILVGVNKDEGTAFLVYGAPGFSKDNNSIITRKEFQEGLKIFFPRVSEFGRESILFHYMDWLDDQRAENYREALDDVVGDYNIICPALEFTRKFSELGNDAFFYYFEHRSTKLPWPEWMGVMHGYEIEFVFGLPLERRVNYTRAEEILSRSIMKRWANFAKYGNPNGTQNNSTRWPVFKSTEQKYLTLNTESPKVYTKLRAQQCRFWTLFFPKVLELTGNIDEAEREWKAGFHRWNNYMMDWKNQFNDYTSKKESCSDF
Sequence of Cholinesterase (Equus caballus) (P81908 whole entry): as above

As for `Fc1ccc2[nH]c3ccncc3c2c1`, the inhibition in data set [1] and in data set [3] was below 50% in each case. Besides, the IC50 amounted to 11400 nM in [2] and 550 nM in data set [4]. Also, in data set [5], the solubility result is “Insoluble”.
Take `CN1CCc2c(c3ccccc3n2CCCCCCCCCn2c3c(c4ccccc42)CN(C)CC3)C1`: the inhibition in [1] and in [3] was below 50% each time.
Turning to `COc1ccc2c(c1)c1c[n+](C)ccc1n2CCC(=O)N1c2ccccc2Sc2ccccc21`, the 50% inhibitory concentration (IC50) came to 200 nM in data set [6], 400 nM in data set [7], 5300 nM in [2] and 41 nM in data set [4].
In the case of `c1ccc2c(c1)[nH]c1ccncc12`, the inhibition in data set [1] was below 50%. Besides, the results for the IC50 in [2] and in data set [4] were 21400 nM and 1200 nM, respectively. In addition, the solubility entry in data set [5] is “Insoluble”.
Consider `COc1ccc2c(c1)c1cnccc1n2CCC(=O)N1c2ccccc2Sc2ccccc21`, for which the IC50 in data set [6] worked out at 600 nM; in [7], 800 nM; in data set [2], 540 nM; in [4] it was 37 nM.
`COc1ccc2[nH]c3ccncc3c2c1`: the inhibition in data set [1] and in data set [3] was below 50% each time. For the same compound, the values for the 50% inhibitory concentration (IC50) in data set [2] and in data set [4] were 49600 nM and 12600 nM, respectively. For the same compound, the solubility entry in data set [5] is “Insoluble”.
Consider `C[n+]1ccc2c(c1)c1cc(F)ccc1n2CCC(=O)N1c2ccccc2Sc2ccccc21`, for which the IC50 in data set [6] was determined as 2100 nM; in data set [7] it was 3000 nM; in data set [2] it was 2600 nM; in data set [4], 32 nM.
As for `CN1CCc2[nH]c3ccccc3c2C1`, the inhibition in data set [1], in data set [8] and in data set [3] was below 50% each time. For the same compound, the IC50 in [4] was 6500 nM. The solubility entry in data set [5] was “Insoluble”.
Regarding `c1ccc2c(c1)c1cnccc1n2CCCCCCCCCn1c2ccccc2c2cnccc21`, the inhibition in data set [1] and in [3] was below 50% in each case. In addition, the IC50 in [2] is 80 nM.
With `Cc1ccc2[nH]c3ccncc3c2c1`, the inhibition in data set [1] and in [3] was below 50% in each case. Also, the IC50 was 35400 nM in data set [2] and 1400 nM in data set [4]. In addition, in [5], the solubility entry is listed as “Insoluble”.
With `C[n+]1ccc2c(c1)c1ccccc1n2CCCCCCCCCn1c2ccccc2c2c[n+](C)ccc21`, the 50% inhibitory concentration (IC50) in data set [2] was 0.33 nM.
On to `O=C(CCn1c2ccccc2c2c[n+](Cc3ccccc3)ccc21)N1c2ccccc2Sc2ccccc21`, for which the IC50 in [6] came out at 900 nM; in [7] it was 1000 nM; in data set [2], 2200 nM; in data set [4] it was 11 nM.
In the case of `O=C(CCn1c2ccncc2c2cc(F)ccc21)N1c2ccccc2Sc2ccccc21`, the IC50 in data set [6] turned out to be 2700 nM; in [7], 1700 nM; in data set [2], 6200 nM; in data set [4], 8 nM. In addition, in [9], the Ratio IC50 was 775.
As to `C[n+]1ccc2c(c1)c1ccccc1n2CCC(=O)N1c2ccccc2Sc2ccccc21`, the IC50 in data set [6] stood at 1400 nM; in data set [7], 2400 nM; in [2] it was 2200 nM; in data set [4], 41 nM.
For the compound `C[n+]1ccc2[nH]c3ccc(F)cc3c2c1.[I-]`, the inhibition in [1] and in data set [3] was below 50% each time. Further, the IC50 in [2] came to 1900 nM; in data set [4], 2700 nM. The solubility result in data set [5] is listed as “Insoluble”.
As to `[Br-].c1ccc(C[n+]2ccc3[nH]c4ccccc4c3c2)cc1`, the inhibition in data set [1] and in [3] was below 50% each time. Moreover, the values for the IC50 in data set [2] and in [4] were 8600 nM and 1900 nM, respectively. In data set [5], the solubility result is “Insoluble”.
For `Cc1ccc2[nH]c3c(c2c1)CN(Cc1ccccc1)CC3`, the inhibition in [1] and in [3] was below 50% throughout. Moreover, the IC50 in data set [2] was 35100 nM; in [4], 1400 nM. Besides, the solubility entry in [5] was “Insoluble”.
As for `Fc1ccc2[nH]c3c(c2c1)CN(Cc1ccccc1)CC3`, the inhibition in [1] and in data set [3] was below 50% in each case. Besides, the solubility result in [10] and in data set [5] was “Insoluble” throughout. Also, the IC50 in data set [2] was 17600 nM; in data set [4] it was 2100 nM.
Turning to `Cc1ccc2c(c1)c1cnccc1n2CCC(=O)N1c2ccccc2Sc2ccccc21`, the half-inhibitory concentration (IC50) in data set [6] amounted to 1500 nM; in data set [7], 1300 nM; in data set [2] it was 510 nM; in [4], 16 nM.
As for `c1ccc2c(c1)Nc1ccccc1S2` [PHENOTHIAZINE], the inhibition in data set [11] is below 50%; in data set [1], below 50%; in [12], below 30%. Besides, the solubility entry in [10] is on record as “Insoluble”.
For the compound `Cn1ccc2nc3ccccc3c-2c1.I`, the inhibition in data set [1] and in data set [3] was below 50% throughout. Further, the IC50 in data set [2] turned out to be 8700 nM; in data set [4], 890 nM. The solubility entry in data set [5] was “Insoluble”.
Take `COc1ccc2[nH]c3cc[n+](C)cc3c2c1.[I-]`: the inhibition in data set [1] and in [3] was below 50% each time. Moreover, the results for the IC50 in data set [2] and in data set [4] were 14700 nM and 9800 nM, respectively. The solubility result in [5] was “Insoluble”.
`COc1cc2c(cc1OC)C(=O)C(CC1CCN(Cc3ccccc3)CC1)C2` (stereo not drawn): the inhibition in data set [1] was below 50%.
On to `O=C(CCn1c2ccccc2c2cnccc21)N1c2ccccc2Sc2ccccc21`, for which the IC50 in data set [6] is 3000 nM; in data set [7], 4200 nM; in [2] it was 2300 nM; in data set [4], 8 nM.
In the case of `Cc1ccc2[nH]c3cc[n+](C)cc3c2c1.[I-]`, the inhibition in data set [1] and in [3] was below 50% each time. Also, the IC50 in [2] stood at 9100 nM; in [4], 5500 nM. In [5], the solubility entry is “Insoluble”.
For the compound `CN1CCc2c(c3ccccc3n2CCC(=O)N2c3ccccc3Sc3ccccc32)C1`, the inhibition in data set [1] and in data set [3] was below 50% in each case. Also, the IC50 amounted to 7800 nM in data set [2] and 170 nM in [4]. In [5], the solubility entry is recorded as “Insoluble”.
For the compound `COc1ccc2[nH]c3c(c2c1)CN(Cc1ccccc1)CC3`, the inhibition in data set [1] and in [3] was below 50% in each case. Besides, the IC50 came to 52700 nM in [2] and 6300 nM in data set [4]. For the same compound, the solubility entry in data set [5] is on record as “Insoluble”.
As to `c1ccc(CN2CCc3[nH]c4ccccc4c3C2)cc1`, the inhibition in [1] and in [3] was below 50% in each case. Further, the values for the IC50 in data set [2] and in [4] were 20400 nM and 6500 nM, respectively. The solubility entry in data set [5] is “Insoluble”.
Consider `Cc1ccc2c(c1)c1c[n+](C)ccc1n2CCC(=O)N1c2ccccc2Sc2ccccc21`, for which the IC50 in data set [6] was determined as 500 nM; in data set [7] it was 900 nM; in [2], 1100 nM; in [4], 32 nM.
